Test results taken from ChEMBL document CHEMBL4270642, “Boronic ester-linked macrocyclic lipopeptides as serine protease inhibitors targeting Escherichia coli type I signal peptidase” (Eur J Med Chem, 2018).
≈ marks a conversion by molar mass, not a printed value.

How the values were obtained:
[1] = Hemolytic activity in human RBC at 100 uM after 45 mins by spectrophotometric method relative to control; format: ADME, cell-based, Erythrocyte; details: red blood cells (erythrocytes), read-out: Activity
In short: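 Heparinized human blood; red cells washed three times in Tyrode buffer pH 7.4. Compound at 100 µM final with 1% DMSO and 50% RBC, shaken (250 rpm) 45 min at 37 °C. Cells pelleted (1000 × g, 10 min); supernatant haemoglobin at 540 nm. Percent lysis relative to buffer-only and 2% Triton X-100 controls.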

[2] = target: Signal peptidase I (Escherichia coli K-12, UniProt P00803); assay: Inhibition of Escherichia coli type 1 signal peptidase lepB preincubated for 10 mins followed by Dabcyl-VGGTATAYGAFSRPGLE-(EDANS)-OH substrate addition measured after 2 hrs by FRET based assay
In short: (§1)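 EcLepB (about 50 nM estimated) preincubated 10 min with compound. Reaction started with Dabcyl/EDANS FRET peptide at 8 µM final (Km 20 µM). Fluorescence followed continuously at 535 nm, 22 °C, for 2 h. Cleavage rates plotted against inhibitor concentration; IC50 from non-linear regression of sigmoidal dose-response curves.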

[3] = test system: Escherichia coli; assay: Antibacterial activity against Escherichia coli ATCC 25922 after 16 to 20 hrs by broth microdilution method; format: functional
In short: (§2)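 Broth microdilution in cation-adjusted Mueller-Hinton II per EUCAST/CLSI; two-fold compound series 64 down to 0.25 µg/mL final. Inoculum from fresh colonies (non-selective agar, 18-24 h, 35 ± 2 °C), adjusted to 0.5 McFarland, diluted to about 5 × 10^5 CFU/mL final. Static incubation 16-20 h at 35 ± 2 °C; MIC read visually as complete growth inhibition against medium-only wells.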

[4] = test system: Escherichia coli; assay: Antibacterial activity against tolC deficient Escherichia coli CH3130 after 16 to 20 hrs by broth microdilution method; format: functional; in short: as §2
[5] = test system: Escherichia coli; assay: Antibacterial activity against Escherichia coli D22 CGSG 5163 harboring Ips mutant after 16 to 20 hrs by broth microdilution method; format: functional
In short: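 Broth microdilution in cation-adjusted Mueller-Hinton II broth, following EUCAST and CLSI guidelines. Two-fold series at final concentrations 64 down to 0.25 µg/mL, with medium-only and growth controls. Inoculum from fresh colonies (18-24 h, 35 °C ± 2 °C) adjusted to 0.5 McFarland, final ≈5 × 10^5 CFU/mL. Plates incubated unshaken 16-20 h at 35 °C ± 2 °C. MIC read visually as complete inhibition of growth.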

[6] = test system: Pseudomonas aeruginosa; assay: Antibacterial activity against Pseudomonas aeruginosa PAO1 after 16 to 20 hrs by broth microdilution method; format: functional; in short: as §2
[7] = test system: Pseudomonas aeruginosa; assay: Antibacterial activity against efflux defective Pseudomonas aeruginosa PAO750 after 16 to 20 hrs by broth microdilution method; format: functional; in short: as §2
[8] = test system: Klebsiella pneumoniae; assay: Antibacterial activity against Klebsiella pneumoniae ATCC 13883 after 16 to 20 hrs by broth microdilution method; format: functional; in short: as §2
[9] = test system: HepG2; assay: Cytotoxicity against human HepG2 cells after 72 hrs by FMSA; format: cell-based; details: HepG2, 72 h
In short: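 HepG2 (ATCC) grown in EMEM with 10% FBS, pen/strep, 2 mM L-glutamine, used up to 20 passages. Seeded at 1000 cells/well, cultured overnight, then dosed acoustically from DMSO stocks. Eight two-fold dilutions in duplicate from top 64 or 32 µM; 72 h at 37 °C, 5% CO2. Fluorescein diacetate hydrolysis read at ex 485/em 530 nm; IC50 by non-linear regression.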

[10] = test system: Acinetobacter baumannii; assay: Antibacterial activity against Acinetobacter baumannii ATCC 19606 after 16 to 20 hrs by broth microdilution method; format: functional; details: ATCC 19606 = CIP 70.34 = JCM 6841; in short: as §2
[11] = test system: Staphylococcus aureus; assay: Antibacterial activity against Staphylococcus aureus ATCC 29213 after 16 to 20 hrs by broth microdilution method; format: functional; in short: as §2
[12] = target: Signal peptidase I (Escherichia coli K-12) (UniProt P00803); assay: Inhibition of Escherichia coli type 1 signal peptidase lepB assessed as residual activity at 10 uM preincubated for 10 mins followed by Dabcyl-VGGTATAYGAFSRPGLE-(EDANS)-OH substrate addition measured after 2 hrs by FRET based assay (reference value: 100%); in short: as §1
[13] = target: Signal peptidase I (Escherichia coli K-12) (UniProt P00803); assay: Inhibition of Escherichia coli type 1 signal peptidase lepB assessed as residual activity at 5 uM preincubated for 10 mins followed by Dabcyl-VGGTATAYGAFSRPGLE-(EDANS)-OH substrate addition measured after 2 hrs by FRET based assay (reference value: 100%); in short: as §1
[14] = target: Signal peptidase I (Escherichia coli K-12) (UniProt P00803); assay: Inhibition of Escherichia coli type 1 signal peptidase lepB assessed as residual activity at 2.5 uM preincubated for 10 mins followed by Dabcyl-VGGTATAYGAFSRPGLE-(EDANS)-OH substrate addition measured after 2 hrs by FRET based assay (reference value: 100%); in short: as §1
[15] = target: Signal peptidase I (Escherichia coli K-12) (UniProt P00803); assay: Inhibition of Escherichia coli type 1 signal peptidase lepB assessed as residual activity at 1.25 uM preincubated for 10 mins followed by Dabcyl-VGGTATAYGAFSRPGLE-(EDANS)-OH substrate addition measured after 2 hrs by FRET based assay (reference value: 100%); in short: as §1
[16] = target: Signal peptidase I (Escherichia coli K-12) (UniProt P00803); assay: Inhibition of Escherichia coli type 1 signal peptidase lepB assessed as residual activity at 0.625 uM preincubated for 10 mins followed by Dabcyl-VGGTATAYGAFSRPGLE-(EDANS)-OH substrate addition measured after 2 hrs by FRET based assay (reference value: 100%); in short: as §1
[17] = target: Signal peptidase I (Escherichia coli K-12) (UniProt P00803); assay: Inhibition of Escherichia coli type 1 signal peptidase lepB assessed as residual activity at 0.3125 uM preincubated for 10 mins followed by Dabcyl-VGGTATAYGAFSRPGLE-(EDANS)-OH substrate addition measured after 2 hrs by FRET based assay (reference value: 100%); in short: as §1
[18] = target: Signal peptidase I (Escherichia coli K-12) (UniProt P00803); assay: Inhibition of Escherichia coli type 1 signal peptidase lepB assessed as residual activity at 0.1563 uM preincubated for 10 mins followed by Dabcyl-VGGTATAYGAFSRPGLE-(EDANS)-OH substrate addition measured after 2 hrs by FRET based assay (reference value: 100%); in short: as §1
[19] = target: Signal peptidase I (Escherichia coli K-12) (UniProt P00803); assay: Inhibition of Escherichia coli type 1 signal peptidase lepB assessed as residual activity at 0.0781 uM preincubated for 10 mins followed by Dabcyl-VGGTATAYGAFSRPGLE-(EDANS)-OH substrate addition measured after 2 hrs by FRET based assay (reference value: 100%); in short: as §1
[20] = target: Signal peptidase I (Escherichia coli K-12) (UniProt P00803); assay: Inhibition of Escherichia coli type 1 signal peptidase lepB assessed as residual activity at 0.0391 uM preincubated for 10 mins followed by Dabcyl-VGGTATAYGAFSRPGLE-(EDANS)-OH substrate addition measured after 2 hrs by FRET based assay (reference value: 100%); in short: as §1
[21] = target: Signal peptidase I (Escherichia coli K-12) (UniProt P00803); assay: Inhibition of Escherichia coli type 1 signal peptidase lepB assessed as residual activity at 0.0195 uM preincubated for 10 mins followed by Dabcyl-VGGTATAYGAFSRPGLE-(EDANS)-OH substrate addition measured after 2 hrs by FRET based assay (reference value: 100%); in short: as §1
[22] = target: Signal peptidase I (Escherichia coli K-12) (UniProt P00803); assay: Inhibition of Escherichia coli type 1 signal peptidase lepB assessed as residual activity at 0.0098 uM preincubated for 10 mins followed by Dabcyl-VGGTATAYGAFSRPGLE-(EDANS)-OH substrate addition measured after 2 hrs by FRET based assay (reference value: 100%); in short: as §1
[23] = target: Signal peptidase I (Escherichia coli K-12) (UniProt P00803); assay: Inhibition of Escherichia coli type 1 signal peptidase lepB assessed as residual activity at 0.0049 uM preincubated for 10 mins followed by Dabcyl-VGGTATAYGAFSRPGLE-(EDANS)-OH substrate addition measured after 2 hrs by FRET based assay (reference value: 100%); in short: as §1
[24] = target: Signal peptidase I (Escherichia coli K-12) (UniProt P00803); assay: Inhibition of Escherichia coli type 1 signal peptidase lepB assessed as residual activity at 0.0024 uM preincubated for 10 mins followed by Dabcyl-VGGTATAYGAFSRPGLE-(EDANS)-OH substrate addition measured after 2 hrs by FRET based assay (reference value: 100%); in short: as §1
[25] = target: Signal peptidase I (Escherichia coli K-12) (UniProt P00803); assay: Inhibition of Escherichia coli type 1 signal peptidase lepB assessed as residual activity at 0.0012 uM preincubated for 10 mins followed by Dabcyl-VGGTATAYGAFSRPGLE-(EDANS)-OH substrate addition measured after 2 hrs by FRET based assay (reference value: 100%); in short: as §1

Chain of Signal peptidase I (P00803 whole entry): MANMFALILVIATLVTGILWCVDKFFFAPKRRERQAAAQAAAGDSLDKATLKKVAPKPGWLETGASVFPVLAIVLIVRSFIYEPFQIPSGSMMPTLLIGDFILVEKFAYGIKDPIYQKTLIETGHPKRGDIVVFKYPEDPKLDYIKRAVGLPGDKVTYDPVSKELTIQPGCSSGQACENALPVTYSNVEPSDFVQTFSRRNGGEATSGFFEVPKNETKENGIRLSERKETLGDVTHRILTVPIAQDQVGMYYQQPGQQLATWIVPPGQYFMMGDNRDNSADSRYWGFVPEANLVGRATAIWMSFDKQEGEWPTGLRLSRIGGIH
Chain of Signal peptidase I (Escherichia coli K-12) (P00803 whole entry): as above

SMILES | hemolysis at 0.75 h, 100 µM [1] | IC50 [2] | MIC [3] | MIC [4] | MIC [5] | MIC [6] | MIC [7] | MIC [8] | IC50 [9] | MIC [10] | MIC [11] | Activity [12] | Activity [13] | Activity [14] | Activity [15] | Activity [16] | Activity [17] | Activity [18] | Activity [19] | Activity [20] | other results
CCCCCCC#Cc1cncc(C(=O)N[C@@H](CCCN)C(=O)N[C@H](C(=O)N[C@@H](C)C(=O)N[C@H]2Cc3cn(nn3)CCO[C@@H]3C[C@@H]4OB(O[C@@H]4C3)[C@H](C)NC2=O)[C@@H](C)O)c1 | 0.01% | 41 nM | > 64 µg/mL | 64 µg/mL (≈ 76.7 µM) | > 64 µg/mL | > 64 µg/mL | > 64 µg/mL | > 64 µg/mL | > 64000 nM | > 64 µg/mL | 32 µg/mL (≈ 38.3 µM) | -1.2% | 2.3% | 8.2% | 7.9% | 13% | 13.4% | 10.6% | 26.8% | 53.7% | Activity [21]: 75.2%; Activity [22]: 82.7%; Activity [23]: 91%; Activity [24]: 93.6%; Activity [25]: 106%
CCCCCCc1ccc(-n2cc(C(=O)N[C@@H](CCCN)C(=O)N[C@H](C(=O)N[C@@H](C)C(=O)N[C@H]3Cc4cn(nn4)CCO[C@@H]4C[C@@H]5OB(O[C@@H]5C4)[C@H](C)NC3=O)[C@@H](C)O)ccc2=O)cc1 | 0.03% | 495 nM | > 64 µg/mL | > 64 µg/mL | > 64 µg/mL | > 64 µg/mL | > 64 µg/mL | > 64 µg/mL | > 64000 nM | > 64 µg/mL | 64 µg/mL (≈ 70.9 µM) | 17% | 15.8% | 17.3% | 24.3% | 32.6% | 59.3% | 90% | 95.3% | 98.3% | Activity [21]: 111%; Activity [22]: 98.8%; Activity [23]: 101%; Activity [24]: 101%; Activity [25]: 109%
CCCCCCc1ccc(-c2ccc(C(=O)N3CC(CN)C[C@H]3C(=O)N[C@H](C(=O)N[C@@H](C)C(=O)N[C@@H](CC(N)=O)C(=O)N[C@@H](C)B(O)O)[C@@H](C)O)cc2)cc1 (some centres undefined) | 2.5% | 6 nM | 16 µM |  |  |  |  |  | 16000 nM |  |  |  |  |  |  |  |  |  |  |  | 
CCCCCCc1ccc(-c2c[nH]c3ccc(C(=O)N[C@@H](CCCN)C(=O)N[C@H](C(=O)N[C@@H](C)C(=O)N[C@H]4Cc5cn(nn5)CCO[C@@H]5C[C@@H]6OB(O[C@@H]6C5)[C@H](C)NC4=O)[C@@H](C)O)cc23)cc1 | 2.8% | 225 nM | 32 µg/mL | 32 µg/mL (≈ 34.6 µM) | 16 µg/mL (≈ 17.3 µM) | 64 µg/mL (≈ 69.2 µM) | 64 µg/mL (≈ 69.2 µM) | 64 µg/mL (≈ 69.2 µM) | 23700 nM | 64 µg/mL (≈ 69.2 µM) | 16 µg/mL (≈ 17.3 µM) | -19.8% | -6.8% | 2.9% | 8.1% | 20.4% | 42.8% | 58.5% | 78.1% | 94.2% | Activity [21]: 101%; Activity [22]: 98.5%; Activity [23]: 99.5%; Activity [24]: 108%; Activity [25]: 106%
CCCCCCc1ccc(-c2nc3cc(C(=O)N[C@@H](CCCN)C(=O)N[C@H](C(=O)N[C@@H](C)C(=O)N[C@H]4Cc5cn(nn5)CCO[C@@H]5C[C@@H]6OB(O[C@@H]6C5)[C@H](C)NC4=O)[C@@H](C)O)ccc3[nH]2)cc1 | 0.5% | 29 nM | > 64 µg/mL | 16 µg/mL (≈ 17.3 µM) | 64 µg/mL (≈ 69.1 µM) | > 64 µg/mL | 64 µg/mL (≈ 69.1 µM) | 64 µg/mL (≈ 69.1 µM) | 24400 nM | 64 µg/mL (≈ 69.1 µM) | 4 µg/mL (≈ 4.32 µM) | 6.3% | -0.1% | 2.8% | 5.4% | 8.6% | 6.8% | 7.2% | 16.5% | 40.6% | Activity [21]: 63.2%; Activity [22]: 86.3%; Activity [23]: 88.3%; Activity [24]: 92.8%; Activity [25]: 100%
